Series [1] addresses Muscarinic acetylcholine receptor M3 (Homo sapiens, UniProt P20309). The series is described as follows: Antagonist activity at mAChR M3 in human CCRF-CEM cells assessed as inhibition of acetylcholine-mediated calcium flux incubated for 25 mins followed by acetylcholine stimulation measured for 90 secs. It counts as functional, cell-based. Background: Calcium flux is commonly read through the fluorescence of an indicator in the cells.

A short description of series [2]: Permeability of the compound in pH 7.4 buffer after 4 hrs by PAMPA. It counts as ADME. Conditions: read-out: permeability; call rule not given here. In outline: (§1)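 Parallel artificial membrane permeability assay (PAMPA) for passive transcellular permeability, run at pH 7.4 and at pH 5.5, with permeability reported in nm/s.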
A general note: PAMPA measures passive passage across an artificial lipid membrane.

Series [3] in a line: Permeability of the compound in pH 5.5 buffer after 4 hrs by PAMPA. To be noted: PAMPA, pH 5.5; read-out: permeability. The class given is ADME. In outline: as §1
Another series has as its target T1, Cytochrome P450 2C8 (Homo sapiens, UniProt P10632).
T1 sequence (P10632 whole entry): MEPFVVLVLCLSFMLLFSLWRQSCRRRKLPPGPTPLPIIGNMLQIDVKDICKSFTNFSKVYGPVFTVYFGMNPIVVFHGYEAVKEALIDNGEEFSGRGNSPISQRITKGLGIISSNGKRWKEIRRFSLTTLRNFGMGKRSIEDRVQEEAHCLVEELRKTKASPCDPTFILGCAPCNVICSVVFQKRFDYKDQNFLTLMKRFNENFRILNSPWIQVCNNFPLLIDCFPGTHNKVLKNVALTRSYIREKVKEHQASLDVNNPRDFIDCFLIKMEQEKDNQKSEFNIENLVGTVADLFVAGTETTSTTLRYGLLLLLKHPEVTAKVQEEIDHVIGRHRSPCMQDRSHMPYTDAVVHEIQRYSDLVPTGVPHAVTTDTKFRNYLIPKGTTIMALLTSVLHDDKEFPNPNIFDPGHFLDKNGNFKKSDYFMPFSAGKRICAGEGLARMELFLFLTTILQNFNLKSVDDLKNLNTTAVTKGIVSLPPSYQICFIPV
The series is described as follows: Inhibition of CYP2C8 (unknown origin). It counts as ADME. Conditions: human.

The next series has as its target Cytochrome P450 2C19 (Homo sapiens, UniProt P33261). The series is described as follows: Inhibition of CYP2C19 (unknown origin). The class given is ADME. To be noted: human.
Series [4] in a line: Metabolic stability in mouse liver microsomes assessed as parent compound remaining. It counts as ADME, microsome. In general terms: Liver microsomes are a subcellular fraction often used to study metabolism.
Series [5] in a line: Metabolic stability in rat liver microsomes assessed as parent compound remaining. The class given is ADME, microsome.
Series [6] can be described thus: Metabolic stability in human liver microsomes assessed as parent compound remaining. It counts as ADME, microsome.
For the next series, the target named is T2, Cytochrome P450 1A2 (Homo sapiens, UniProt P05177).
T2 sequence (P05177 whole entry): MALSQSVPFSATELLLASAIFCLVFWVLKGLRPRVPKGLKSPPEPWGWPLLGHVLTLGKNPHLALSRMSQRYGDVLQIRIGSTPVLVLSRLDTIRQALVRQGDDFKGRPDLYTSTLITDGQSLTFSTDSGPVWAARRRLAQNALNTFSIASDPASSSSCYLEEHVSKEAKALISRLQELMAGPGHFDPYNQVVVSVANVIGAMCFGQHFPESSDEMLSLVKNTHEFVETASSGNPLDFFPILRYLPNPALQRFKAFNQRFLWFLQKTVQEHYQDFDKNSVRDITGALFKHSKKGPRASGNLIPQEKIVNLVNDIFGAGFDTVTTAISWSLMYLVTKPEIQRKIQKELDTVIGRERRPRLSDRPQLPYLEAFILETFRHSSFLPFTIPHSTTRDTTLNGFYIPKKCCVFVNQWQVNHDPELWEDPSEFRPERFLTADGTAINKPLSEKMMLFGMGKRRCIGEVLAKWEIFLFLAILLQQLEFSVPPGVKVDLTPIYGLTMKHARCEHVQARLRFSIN
The series is described as follows: Inhibition of CYP1A2 (unknown origin). It counts as ADME.

Another series concerns the target Cytochrome P450 2C9 (Homo sapiens, UniProt P11712). Nature of the series: Inhibition of CYP2C9 (unknown origin). The class given is ADME.
Another series has as its target T3, Cytochrome P450 2B6 (Homo sapiens, UniProt P20813).
T3 sequence (P20813 whole entry): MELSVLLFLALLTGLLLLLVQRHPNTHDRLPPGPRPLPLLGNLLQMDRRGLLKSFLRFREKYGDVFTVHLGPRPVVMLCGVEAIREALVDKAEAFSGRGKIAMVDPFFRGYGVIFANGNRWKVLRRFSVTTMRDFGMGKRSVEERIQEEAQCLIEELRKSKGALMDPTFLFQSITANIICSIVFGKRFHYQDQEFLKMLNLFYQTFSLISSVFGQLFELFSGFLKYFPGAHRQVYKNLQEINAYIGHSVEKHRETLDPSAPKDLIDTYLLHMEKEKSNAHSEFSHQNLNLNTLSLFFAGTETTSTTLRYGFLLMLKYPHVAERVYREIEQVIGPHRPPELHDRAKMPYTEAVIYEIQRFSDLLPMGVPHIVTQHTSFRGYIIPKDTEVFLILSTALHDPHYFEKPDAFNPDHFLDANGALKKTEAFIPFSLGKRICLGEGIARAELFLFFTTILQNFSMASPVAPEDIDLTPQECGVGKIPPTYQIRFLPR
The series is described as follows: Inhibition of CYP2B6 (unknown origin). It counts as ADME.

The target of a further series is T4, Cytochrome P450 2A6 (Homo sapiens, UniProt P11509).
T4 sequence (P11509 whole entry): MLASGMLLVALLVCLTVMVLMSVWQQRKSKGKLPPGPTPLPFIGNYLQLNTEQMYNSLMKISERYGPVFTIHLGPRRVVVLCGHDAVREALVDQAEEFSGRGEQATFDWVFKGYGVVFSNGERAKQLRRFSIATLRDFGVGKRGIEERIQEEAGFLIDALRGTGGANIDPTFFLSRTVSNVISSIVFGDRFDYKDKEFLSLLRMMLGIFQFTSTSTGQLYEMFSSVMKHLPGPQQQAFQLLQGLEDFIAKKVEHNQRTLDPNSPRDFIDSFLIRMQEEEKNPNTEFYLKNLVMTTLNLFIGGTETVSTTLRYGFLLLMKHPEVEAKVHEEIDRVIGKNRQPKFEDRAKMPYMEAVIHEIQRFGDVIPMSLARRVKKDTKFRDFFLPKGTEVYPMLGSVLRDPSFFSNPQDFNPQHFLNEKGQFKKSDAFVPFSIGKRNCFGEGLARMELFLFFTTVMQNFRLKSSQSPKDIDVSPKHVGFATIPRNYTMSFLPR
Nature of the series: Inhibition of CYP2A6 (unknown origin). It counts as ADME.

This is an account of results in ChEMBL document CHEMBL4138298, “Synthesis of Novel Tetrahydroisoquinoline CXCR4 Antagonists with Rigidified Side-Chains” (ACS Med Chem Lett, 2018).

A value given as a limit tells only on which side of the number the result lay.

By IC50 is commonly meant the concentration needed to halve the response being measured.

Sequence of Muscarinic acetylcholine receptor M3 (P20309 whole entry): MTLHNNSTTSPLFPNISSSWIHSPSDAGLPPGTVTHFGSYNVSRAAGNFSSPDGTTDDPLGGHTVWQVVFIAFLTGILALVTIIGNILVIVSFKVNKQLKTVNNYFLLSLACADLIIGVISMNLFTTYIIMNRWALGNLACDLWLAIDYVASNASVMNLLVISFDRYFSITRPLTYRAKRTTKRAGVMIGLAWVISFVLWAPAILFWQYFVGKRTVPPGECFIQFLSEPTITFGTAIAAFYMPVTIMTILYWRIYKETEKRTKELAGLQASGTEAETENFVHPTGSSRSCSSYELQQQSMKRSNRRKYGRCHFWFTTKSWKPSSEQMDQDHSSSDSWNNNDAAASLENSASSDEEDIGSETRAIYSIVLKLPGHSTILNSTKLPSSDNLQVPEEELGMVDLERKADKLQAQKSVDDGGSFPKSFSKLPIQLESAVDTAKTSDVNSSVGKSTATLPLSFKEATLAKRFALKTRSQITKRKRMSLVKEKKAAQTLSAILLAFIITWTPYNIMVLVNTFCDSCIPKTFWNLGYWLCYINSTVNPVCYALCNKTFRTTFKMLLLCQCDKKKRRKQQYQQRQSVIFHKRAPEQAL
Sequence of Cytochrome P450 2C9 (P11712 whole entry): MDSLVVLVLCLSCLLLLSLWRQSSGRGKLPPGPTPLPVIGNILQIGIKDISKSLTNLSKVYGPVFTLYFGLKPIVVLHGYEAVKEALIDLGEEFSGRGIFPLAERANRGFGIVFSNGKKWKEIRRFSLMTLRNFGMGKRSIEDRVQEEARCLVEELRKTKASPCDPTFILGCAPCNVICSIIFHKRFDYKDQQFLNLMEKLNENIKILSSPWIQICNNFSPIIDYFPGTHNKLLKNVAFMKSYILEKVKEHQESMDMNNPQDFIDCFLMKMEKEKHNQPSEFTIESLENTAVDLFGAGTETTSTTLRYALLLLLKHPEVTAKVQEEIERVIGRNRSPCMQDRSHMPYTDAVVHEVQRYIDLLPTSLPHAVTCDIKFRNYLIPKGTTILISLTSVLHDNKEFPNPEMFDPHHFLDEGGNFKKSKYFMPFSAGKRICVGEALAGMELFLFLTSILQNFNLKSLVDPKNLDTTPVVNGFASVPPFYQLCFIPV
Sequence of Cytochrome P450 2C19 (P33261 whole entry): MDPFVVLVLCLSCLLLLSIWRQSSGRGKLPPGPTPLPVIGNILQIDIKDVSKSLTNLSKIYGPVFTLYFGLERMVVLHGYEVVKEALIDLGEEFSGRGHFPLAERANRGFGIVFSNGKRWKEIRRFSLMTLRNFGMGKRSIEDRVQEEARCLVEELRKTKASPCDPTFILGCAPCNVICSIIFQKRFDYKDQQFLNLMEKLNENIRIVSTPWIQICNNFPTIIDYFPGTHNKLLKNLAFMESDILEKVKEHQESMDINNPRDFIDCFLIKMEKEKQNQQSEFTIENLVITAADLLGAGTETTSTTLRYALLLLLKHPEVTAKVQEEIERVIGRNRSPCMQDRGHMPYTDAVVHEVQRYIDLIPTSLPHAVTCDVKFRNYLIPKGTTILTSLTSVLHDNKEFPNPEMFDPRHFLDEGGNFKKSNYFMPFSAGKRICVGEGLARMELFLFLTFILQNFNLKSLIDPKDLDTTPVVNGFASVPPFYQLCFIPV

In the case of `NC/C=C/CN(C[C@H]1Cc2ccccc2CN1)[C@H]1CCCc2cccnc21`, the IC50 in series [1] was above 16 µM. The Papp at 4 h in [2] turned out to be 83 ×10⁻⁶ cm/s; in [3] it was 26 ×10⁻⁶ cm/s. Also, the “inhibition (INH)” value against Cytochrome P450 2C8, against Cytochrome P450 2C19, at Cytochrome P450 1A2, against Cytochrome P450 2C9, on Cytochrome P450 2B6 and against Cytochrome P450 2A6 was “Not Active” throughout. Moreover, the results for the Stability in [4], in series [5] and in series [6] were 11%, 34% and 100%, respectively.
